Data set [1] relates to Mus musculus. Description: In vivo potency against acute systemic infection in mouse caused by Streptococcus pyogenes C-203 on subcutaneous injection. In kind it is functional. Conditions: sc, read-out: PD50. Summed up: (§1)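 Acute systemic mouse infection. A single subcutaneous dose was injected at the time of challenge. Potency is reported as the median protective dose (PD50, mg/kg), determined by earlier published methods.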

For data set [2], the system named is Escherichia coli. Description: In vitro antibacterial activity against gram negative Escherichia coli Vogel. In kind it is functional.
In another data set the test system is Providencia rettgeri. Description: In vitro antibacterial activity against gram negative Providencia rettgeri M-1771. The class given is functional.
Another data set has as its system Streptococcus pyogenes. Description: In vitro antibacterial activity against gram positive Streptococcus pyogenes C-203. The class given is functional.
Data set [3] can be described thus: Solubility (in 0.1 N HCl). In kind it is physicochemical. Conditions: read-out: S. Summed up:
(§2)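 Solubility was measured either from HPLC peak areas at equilibrium or by a conventional weight-per-volume method. All solutions were held for 24 h before measurement.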

The test system of data set [4] is Mus musculus. Description: In vivo potency against acute systemic infection in mouse caused by Pseudomonas aeruginosa. UI-18. on subcutaneous injection. In kind it is functional. Conditions: sc, read-out: PD50. Summed up:
as §1

A further data set deals with Pseudomonas aeruginosa. Description: In vitro antibacterial activity against gram negative Pseudomonas aeruginosa UI-18. The class given is functional.
Data set [5] concerns Escherichia coli. Description: In vivo potency against acute systemic infection in mouse caused by Escherichia coli vogel on subcutaneous injection. In kind it is functional. Conditions: sc, read-out: PD50. Summed up: as §1
Data set [6] has as its system Streptococcus pneumoniae. Put plainly: In vivo potency against acute systemic infection in mouse caused by Streptococcus pneumoniae SV-1 on subcutaneous injection. In kind it is functional. Conditions: sc, read-out: PD50. Summed up: as §1
Data set [7] in a line: Solubility (at pH 7.4). The class given is physicochemical. Conditions: buffer, read-out: S. Summed up: as §2
Data set [8] deals with Staphylococcus aureus. Put plainly: In vitro antibacterial activity against gram positive Staphylococcus aureus UC76. In kind it is functional.
Data set [9] is described as follows: Aqueous solubility. The class given is physicochemical. Conditions: water (aqueous); read-out: S. Summed up: as §2
The subject of a further data set is Enterobacter cloacae. Put plainly: In vitro antibacterial activity against gram negative Enterobacter cloacae MA 2646. In kind it is functional.
Data set [10] addresses DNA gyrase (Escherichia coli) (UniProt P0AES6+P0AES4). Description: In vitro concentration inhibiting DNA gyrase induced cleavage in Escherichia coli H560. The class given is functional. Summed up: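 DNA gyrase test run as described in earlier work. The value is the drug concentration (µg/mL) needed to cause DNA cleavage.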
Data set [11] in a line: Solubility (at pH 4). In kind it is physicochemical. Conditions: buffer, read-out: S. Summed up:
as §2

Data set [12] concerns Streptococcus pneumoniae. Description: In vivo potency against acute systemic infection in mouse caused by Streptococcus pneumoniae SV-1 on oral administration by gavage. In kind it is functional. Conditions: read-out: PD50. Summed up: (§3)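 Acute systemic mouse infection. A single oral dose was given by gavage at the time of challenge. Potency is reported as the median protective dose (PD50, mg/kg), determined by earlier published methods.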

The next data set deals with Enterococcus faecalis. Put plainly: In vitro antibacterial activity against gram positive Enterococcus faecalis MGH-2. The class given is functional.
Data set [13] concerns Staphylococcus aureus. Put plainly: In vitro antibacterial activity against gram positive Staphylococcus aureus H-228. In kind it is functional.
The test system of data set [14] is Mus musculus. Put plainly: In vivo potency against acute systemic infection in mouse caused by Streptococcus pyogenes C-203 on oral administration by gavage. The class given is functional. Conditions: read-out: PD50. Summed up:
as §3

The subject of data set [15] is Escherichia coli. Description: In vivo potency against acute systemic infection in mouse caused by Escherichia coli Vogel on oral administration by gavage. The class given is functional. Conditions: read-out: PD50. Summed up:
as §3

For data set [16], the system named is Mus musculus. Put plainly: In vivo potency against acute systemic infection in mouse caused by Pseudomonas aeruginosa UI-18 on oral administration by gavage. Conditions: read-out: PD50. The class given is functional. Summed up:
as §3

Another data set deals with Klebsiella pneumoniae. Put plainly: In vitro antibacterial activity against gram negative Klebsiella pneumoniae MGH-2. In kind it is functional.
In data set [17] the test system is Streptococcus pneumoniae. Description: In vitro antibacterial activity against gram positive Streptococcus pneumoniae SV-1. The class given is functional.

Molecules are shown by their SMILES. Values after ≈ are worked out from the molar mass of the structure shown.

Regarding `Nc1c(F)c(N2CCC(N)C2)c(F)c2c1c(=O)c(C(=O)O)cn2C1CC1` (configuration not stated), the ED50 amounted to 6 mg/kg in the data set on Mus musculus [1]; 4 mg/kg with Mus musculus [4]; 0.4 mg/kg in the data set with Escherichia coli [5]; 9 mg/kg in the data set on Streptococcus pneumoniae [6]; 20 mg/kg in the data set with Streptococcus pneumoniae [12]; 24 mg/kg in the data set with Mus musculus [14]. Moreover, the ED50 amounted to 2 mg/kg in the data set with Escherichia coli [15] and 16 mg/kg with Mus musculus [16]. The MIC – broadly, the smallest concentration in the dilution series that meets the test's criterion for growth inhibition – was 0.006 µg/mL (≈ 0.0165 µM) against Escherichia coli [2]; 0.025 µg/mL (≈ 0.0686 µM) with Providencia rettgeri; 0.025 µg/mL (≈ 0.0686 µM) with Streptococcus pyogenes; 0.05 µg/mL (≈ 0.137 µM) against Pseudomonas aeruginosa; 0.006 µg/mL (≈ 0.0165 µM) against Staphylococcus aureus [8]; 0.006 µg/mL (≈ 0.0165 µM) in the data set with Enterobacter cloacae. Further, the MIC with Enterococcus faecalis was determined as 0.025 µg/mL (≈ 0.0686 µM); in the data set on Staphylococcus aureus [13] it was 0.013 µg/mL (≈ 0.0357 µM); against Klebsiella pneumoniae it was 0.006 µg/mL (≈ 0.0165 µM); in the data set on Streptococcus pneumoniae [17], 0.006 µg/mL (≈ 0.0165 µM). In addition, the solubility in [3] was determined as 100 µg/mL (≈ 274 µM); in data set [7], 80 µg/mL (≈ 220 µM); in data set [9], 2400 µg/mL (≈ 6590 µM); in [11], 3200 µg/mL (≈ 8780 µM). In [10], this compound displayed a Cleavage of 0.25 µg/mL.
Regarding `Cl.NC1CCN(c2c(F)cc3c(=O)c(C(=O)O)cn(C4CC4)c3c2F)C1` (configuration not stated), the ED50 in the data set on Mus musculus [1] came to 2 mg/kg; with Mus musculus [4], 3 mg/kg; in the data set with Escherichia coli [5], 0.2 mg/kg; with Streptococcus pneumoniae [6] it was 6 mg/kg; with Streptococcus pneumoniae [12], 15 mg/kg; in the data set on Mus musculus [14], 7 mg/kg. Besides, the ED50 was determined as 1 mg/kg in the data set with Escherichia coli [15] and 7 mg/kg in the data set with Mus musculus [16]. For the same compound, the MIC against Escherichia coli [2] is 0.013 µg/mL; in the data set on Providencia rettgeri, 0.05 µg/mL; in the data set on Streptococcus pyogenes, 0.05 µg/mL; against Pseudomonas aeruginosa, 0.05 µg/mL; against Staphylococcus aureus [8], 0.006 µg/mL; in the data set with Enterobacter cloacae it was 0.025 µg/mL. In addition, the MIC against Enterococcus faecalis came to 0.05 µg/mL; in the data set with Staphylococcus aureus [13] it was 0.025 µg/mL; with Klebsiella pneumoniae, 0.025 µg/mL; in the data set with Streptococcus pneumoniae [17], 0.05 µg/mL. Further, the solubility in data set [3] stood at 3000 µg/mL; in data set [7], 80 µg/mL; in data set [9], 15000 µg/mL; in data set [11] it was 2400 µg/mL. Moreover, the Cleavage in data set [10] was determined as 0.1 µg/mL.
With `C[C@H](N)C(=O)N[C@H]1CCN(c2c(F)c(N)c3c(=O)c(C(=O)O)cn(C4CC4)c3c2F)C1.Cl.O`, the ED50 with Mus musculus [1] came out at 23 mg/kg; in the data set on Mus musculus [4], 4 mg/kg; in the data set with Escherichia coli [5], 2.5 mg/kg; in the data set with Streptococcus pneumoniae [6], 13 mg/kg; in the data set on Streptococcus pneumoniae [12] it was 17 mg/kg; with Mus musculus [14] it was 6.3 mg/kg. Besides, the ED50 in the data set with Escherichia coli [15] amounted to 5 mg/kg; with Mus musculus [16], 9.6 mg/kg. Moreover, the MIC in the data set on Escherichia coli [2] was found to be 0.05 µg/mL; in the data set with Providencia rettgeri, 0.4 µg/mL; in the data set with Streptococcus pyogenes, 0.05 µg/mL; against Pseudomonas aeruginosa it was 1.6 µg/mL; against Staphylococcus aureus [8], 0.025 µg/mL; in the data set on Enterobacter cloacae, 0.05 µg/mL. Further, the MIC is 0.2 µg/mL against Enterococcus faecalis, 0.1 µg/mL against Staphylococcus aureus [13], 0.2 µg/mL in the data set with Klebsiella pneumoniae and 0.05 µg/mL with Streptococcus pneumoniae [17]. Further, the solubility stood at 2800 µg/mL in [3], 40 µg/mL in data set [7], 18000 µg/mL in [9] and 58000 µg/mL in data set [11]. The compound further returned a Cleavage in data set [10] of 2.5 µg/mL.
As for `C[C@H](N)C(=O)NC1CCN(c2c(F)cc3c(=O)c(C(=O)O)cn(C4CC4)c3c2F)C1.Cl.O` (some centres not stated), the ED50 with Mus musculus [1] worked out at 4 mg/kg; with Mus musculus [4] it was 2 mg/kg; with Escherichia coli [5] it was 0.3 mg/kg; with Streptococcus pneumoniae [6] it was 9 mg/kg; in the data set on Streptococcus pneumoniae [12], 13 mg/kg; with Mus musculus [14], 12 mg/kg. Moreover, the figures for the ED50 in the data set with Escherichia coli [15] and in the data set on Mus musculus [16] were 2 mg/kg and 13 mg/kg, respectively. Moreover, the MIC in the data set on Escherichia coli [2] stood at 0.2 µg/mL; against Providencia rettgeri, 0.2 µg/mL; in the data set with Streptococcus pyogenes it was 0.1 µg/mL; against Pseudomonas aeruginosa, 0.4 µg/mL; with Staphylococcus aureus [8] it was 0.05 µg/mL; against Enterobacter cloacae, 0.2 µg/mL. In addition, the minimal inhibitory concentration (MIC) against Enterococcus faecalis turned out to be 0.4 µg/mL; with Staphylococcus aureus [13] it was 0.2 µg/mL; with Klebsiella pneumoniae, 0.2 µg/mL; in the data set with Streptococcus pneumoniae [17] it was 0.1 µg/mL. Further, the solubility amounted to 7200 µg/mL in data set [3], 90 µg/mL in data set [7], 31000 µg/mL in data set [9] and 25000 µg/mL in data set [11]. Moreover, in data set [10], the Cleavage stood at 1 µg/mL.

The values above are taken from ChEMBL document CHEMBL1126036, “Quinolone antibacterial agents. Synthesis and structure-activity relationships of a series of amino acid prodrugs of racemic and chiral 7-(3-amino-1-pyrrolidinyl)quinolones. Highly soluble quinolone prodrugs with in vivo pseudomonas activity” (J Med Chem, 1992).
